Source: PubChem
Hits are enriched below; roughly 2.3% of the tested compounds scored in any of these assays.
RAM network inh: inhibitors of the yeast RAM network, primary screen, dse1pr::URA3 reporter, 5-FOA selection; S. cerevisiae dse1pr::URA3 reporter, 5-FOA growth OD615, 2 d; analog-sensitive cbk1-as2 kinase mutant strain; inhibition, % at 50 µM; 190,000 compounds, 1.8% hits; AID 868, 2007;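 active means inhibition above a set limit, 3 SD over mean compound inhibition, cut at about 8.4% in these data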;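 further: 0% = DMSO-only wells with no growth and 100% = 10 µM 1-NA-PP1 full growth; inhibition rescues growth on 5-FOA so higher OD means more RAM inhibition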
Arbovirus inh: antivirals against arbovirus infection, primary screen, cell-based, full library, 10K replicate subset | 200,000 compounds, 0.37% hits | inhibition, % at 10 µM | arbovirus infection cell-based antiviral screen; in the data active means inhibition above about 30%
ABCG2 block: ABCG2 efflux pump inhibitors, primary screen, multiplex with ABCB1, IgMXP3 cells, flow cytometry; inhibition, % at 6.6 µM; AID 1325, 2008; JC-1 efflux; 190,000 compounds, 0.1% hits; Broad substrate specificity ATP-binding cassette transporter ABCG2 (Homo sapiens), Q9UNQ0;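 active means inhibition above 80%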;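 further: 0% = DMSO and 100% = nicardipine control wells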
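Incubation: cells with compound and JC-1, 10 min at 25 °C, rotating, no wash / Test system: IgMXP3 (ABCG2) plus far-red-tagged CCRF-Adr (ABCB1) cells / Compound dosing: one concentration, 6.6 µM final / Also added: JC-1 fluorescent substrate / Evaluation: efflux inhibition in percent versus controls / Detection: flow cytometry, 530 nm JC-1 signal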
ABCB1 block: ABCB1 efflux pump inhibitors, primary screen, cell-based, multiplex, flow cytometry, ABCG2 counter-screen | AID 1326, 2008 | 190,000 compounds, 0.067% hits | inhibition, % at 6.6 µM | CCRF-Adr cells, JC-1 efflux | ATP-dependent translocase ABCB1 (Homo sapiens), P08183; in the data active means inhibition above about 40%;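 further: 0% = vehicle and 100% = reference inhibitor; higher value means more JC-1 retained so stronger ABCB1 efflux block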
* marks the source's active call; other numbers are inactive results.

What do the screens show for `COc1ccc(OC)c(-c2cc(C(=O)N3CCCc4ccccc43)no2)c1`?
RAM network inh: 9.3*; Arbovirus inh: 2; ABCG2 block: 55; ABCB1 block: 3

What do the screens show for `Cc1cc(NS(=O)(=O)c2ccc(NC(=O)c3cc4c(=O)n5ccccc5nc4s3)cc2)nc(C)n1`?
RAM network inh: 9.0*; Arbovirus inh: -1; ABCG2 block: -1; ABCB1 block: -1

Results for Cn1c(Cc2cccs2)n[nH]c1=S ?
RAM network inh: 1; Arbovirus inh: -6; ABCG2 block: -5; ABCB1 block: -2

Results for COc1ccc(COc2cc(-c3cccc(OC)c3)nc3ccc(NC(=O)c4ccc(Cl)cc4)cc23)cc1 ?
RAM network inh: 8.4*; Arbovirus inh: -25; ABCG2 block: -5; ABCB1 block: -1

How did COc1ccc(NC(=S)NC(=O)c2ccccc2Cl)cc1 do in these assays?
RAM network inh: 0; Arbovirus inh: 4; ABCG2 block: 14; ABCB1 block: 0

What do the screens show for `COc1ccc(-c2nc(NC(=O)Cn3ccc(C(F)(F)F)n3)sc2C)cc1`?
RAM network inh: 5; Arbovirus inh: -15; ABCG2 block: 3; ABCB1 block: 1

What do the screens show for `COc1ccc(/C=C2\CC/C(=C\c3ccc(OC)c(OC)c3)C2=O)cc1OC`?
RAM network inh: 11*; Arbovirus inh: -2; ABCG2 block: 4; ABCB1 block: 0

What do the screens show for `CC(C)(C)CNc1cc(N2CCCC2)ccc1[N+](=O)[O-]`?
RAM network inh: 6; Arbovirus inh: 9; ABCG2 block: 13; ABCB1 block: 1

What do the screens show for `CCc1ccc(N(C(=O)Cc2cccs2)C(C(=O)NC2CCCCC2)c2cn(C)nc2C)cc1` (stereo not drawn)?
RAM network inh: 8.5*; Arbovirus inh: -4; ABCG2 block: 3; ABCB1 block: 3

Results for CCOC(=O)Cc1cc(-c2ccc(OC)cc2)nc2ccc3ccccc3c12 ?
RAM network inh: 3; Arbovirus inh: 2; ABCG2 block: 5; ABCB1 block: 0

Results for O=C(CSc1nnc(C2COc3ccccc3O2)o1)Nc1ccc(F)cc1Cl (stereo not drawn) ?
RAM network inh: -1; Arbovirus inh: 7; ABCG2 block: 2; ABCB1 block: 0

How did Cc1ccc(OCC(=O)NC(=S)Nc2ccc(Br)cn2)cc1C do in these assays?
RAM network inh: 9.5*; Arbovirus inh: -3; ABCG2 block: 2; ABCB1 block: 0

How did CCOC(=O)c1nnc(-c2cccs2)nc1NC(C)C do in these assays?
RAM network inh: -1; Arbovirus inh: 10; ABCG2 block: 21; ABCB1 block: 3

How did O=C(/C=C/c1ccco1)Nc1nc(-c2ccccc2)cs1 do in these assays?
RAM network inh: 2; Arbovirus inh: 11; ABCG2 block: 6; ABCB1 block: 0

How did C=CCn1c(SCc2cc(=O)n3ccsc3n2)nc2cc(Cl)ccc2c1=O do in these assays?
RAM network inh: 3; Arbovirus inh: 7; ABCG2 block: 47; ABCB1 block: 24

What do the screens show for `COc1ccc(C2CC(c3cc(Br)ccc3F)n3nnnc3N2)cc1` (stereo not drawn)?
RAM network inh: 2; Arbovirus inh: 2; ABCG2 block: 1; ABCB1 block: 0

How did COc1ccc(/C=C2\SC(=S)N(CC(=O)NCCO)C2=O)cc1 do in these assays?
RAM network inh: 0; Arbovirus inh: 0; ABCG2 block: 7; ABCB1 block: 0

What do the screens show for `COc1ccc(NS(=O)(=O)c2ccc(N3CCOCC3)c(NC(=O)c3ccc(OC)cc3)c2)cc1`?
RAM network inh: 8.6*; Arbovirus inh: -12; ABCG2 block: 13; ABCB1 block: 1

What do the screens show for `Cn1cc(/C=C/C(=O)N2CCCC(C(=O)c3cccc(C(F)(F)F)c3)C2)cn1` (stereo not drawn)?
RAM network inh: 0; Arbovirus inh: -2; ABCG2 block: 15; ABCB1 block: 2

How did CSc1ccc(/C=C/C(=O)c2ccc(NC(=O)C(C)C)cc2)cc1 do in these assays?
RAM network inh: 10*; Arbovirus inh: 0; ABCG2 block: 31; ABCB1 block: -2

What do the screens show for `COc1cc(/C=C/C(=O)O)cc(S(=O)(=O)Nc2ccccc2Cl)c1OC`?
RAM network inh: 1; Arbovirus inh: 15; ABCG2 block: 0; ABCB1 block: 0
